Assay results: paper PMC8897028 (Acta Pharmaceutica Sinica. B, 2021)
Positions count from the first letter of the chain named.

Experiments:
hTRPV3 = biological target: T1, hTRPV3 (Homo sapiens, UniProt Q8NET8); test: inside-out single-channel recordings of HEK293 cells overexpressing hTRPV3; type: biochemical; conditions: for channel open probability: compound 100 μmol/L in the presence of carvacrol 300 μmol/L, from 26.9 ± 5.5%, +80 mV, n = 4; for effect on ion permeation or single-channel conductance: single-channel level
T1 sequence (Q8NET8 1-790): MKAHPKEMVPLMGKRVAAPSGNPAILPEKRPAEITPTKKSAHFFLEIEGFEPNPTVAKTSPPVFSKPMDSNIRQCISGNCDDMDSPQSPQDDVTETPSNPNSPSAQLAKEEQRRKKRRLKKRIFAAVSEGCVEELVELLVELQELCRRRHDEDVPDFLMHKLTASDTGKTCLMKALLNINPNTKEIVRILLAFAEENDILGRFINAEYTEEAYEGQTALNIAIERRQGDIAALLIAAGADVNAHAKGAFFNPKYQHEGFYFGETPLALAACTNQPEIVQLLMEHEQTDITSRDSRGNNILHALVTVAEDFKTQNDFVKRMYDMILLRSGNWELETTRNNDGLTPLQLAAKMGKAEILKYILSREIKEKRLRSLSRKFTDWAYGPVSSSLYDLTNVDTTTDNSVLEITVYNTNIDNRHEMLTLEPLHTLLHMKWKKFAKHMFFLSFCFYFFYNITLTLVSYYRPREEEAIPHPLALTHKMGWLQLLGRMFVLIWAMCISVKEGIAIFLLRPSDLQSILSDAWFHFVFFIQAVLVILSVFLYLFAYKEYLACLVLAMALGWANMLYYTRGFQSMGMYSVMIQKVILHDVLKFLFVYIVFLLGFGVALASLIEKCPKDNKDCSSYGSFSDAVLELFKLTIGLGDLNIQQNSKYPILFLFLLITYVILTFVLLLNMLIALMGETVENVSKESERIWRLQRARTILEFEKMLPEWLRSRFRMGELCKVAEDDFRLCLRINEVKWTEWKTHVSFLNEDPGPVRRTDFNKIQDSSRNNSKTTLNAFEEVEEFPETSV
Method in brief: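 Inside-out patches from EGFP-identified HEK293 cells, 18 h after hTRPV3 transfection, used 6–10 MΩ pipettes. Patches were held at 0 mV, then stepped to +80 mV. Currents were sampled at 10 kHz, filtered at 2.9 kHz, at 22–24 °C. All-points histograms were Gaussian-fitted for conductance and mean open probability; n = 4.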

mTRPV3 V662A = biological target: T2, mTRPV3 V662A (Mus musculus, UniProt Q8K424, V662A); test: whole-cell patch-clamp of mTRPV3 V662A mutant in HEK293 cells; type: cell-based; conditions: compound 50 μmol/L; 2-APB; compared with WT mTRPV3
T2 sequence (Q8K424 1-791 V662A): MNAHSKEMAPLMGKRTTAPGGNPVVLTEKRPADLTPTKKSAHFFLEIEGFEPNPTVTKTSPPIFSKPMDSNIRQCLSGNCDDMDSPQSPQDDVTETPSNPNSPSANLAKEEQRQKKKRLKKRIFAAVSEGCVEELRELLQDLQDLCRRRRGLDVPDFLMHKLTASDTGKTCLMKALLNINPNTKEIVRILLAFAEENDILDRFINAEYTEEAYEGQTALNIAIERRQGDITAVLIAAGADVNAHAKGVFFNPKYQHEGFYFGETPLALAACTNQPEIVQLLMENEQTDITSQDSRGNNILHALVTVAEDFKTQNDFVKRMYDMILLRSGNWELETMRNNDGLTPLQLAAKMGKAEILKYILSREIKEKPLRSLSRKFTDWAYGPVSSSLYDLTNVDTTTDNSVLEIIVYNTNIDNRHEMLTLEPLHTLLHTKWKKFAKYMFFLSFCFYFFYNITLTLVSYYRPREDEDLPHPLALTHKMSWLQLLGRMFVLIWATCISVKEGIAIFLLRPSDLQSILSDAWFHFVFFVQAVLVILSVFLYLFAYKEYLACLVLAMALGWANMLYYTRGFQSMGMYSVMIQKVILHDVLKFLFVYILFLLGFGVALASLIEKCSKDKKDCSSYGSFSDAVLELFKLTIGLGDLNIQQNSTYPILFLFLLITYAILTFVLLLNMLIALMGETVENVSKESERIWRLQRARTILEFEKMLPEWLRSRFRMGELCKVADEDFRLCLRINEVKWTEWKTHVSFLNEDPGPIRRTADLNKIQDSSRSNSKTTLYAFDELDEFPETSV
Method in brief: (§1)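 Mouse Trpv3 point mutants were made by site-directed mutagenesis, sequence-verified, and transiently expressed in HEK293 cells alongside wild-type mTRPV3. Whole-cell ramp recordings (−100 to +100 mV, 500 ms, holding 0 mV) were made at 22–24 °C. Currents were activated by 2-APB, and inhibition by 50 μmol/L test compound in the presence of 2-APB was compared with wild type; n = 3–8.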

mTRPV3 T636A = biological target: T3, mTRPV3 T636A (Mus musculus, UniProt Q8K424, T636A); test: whole-cell patch-clamp of mTRPV3 T636A mutant in HEK293 cells; type: cell-based; conditions: compound 50 μmol/L; 2-APB; compared with WT mTRPV3
T3 sequence (Q8K424 1-791 T636A): T2 sequence (Q8K424 1-791 V662A) with T636A, A662V
Method in brief: as §1

Structure (SMILES) | channel open probability (hTRPV3) [%] | effect on ion permeation or single-channel conductance (hTRPV3) | effect of mutation on compound-induced inhibition of mTRPV3 currents (mTRPV3 V662A) | effect of mutation on compound-induced inhibition of mTRPV3 currents (mTRPV3 T636A)
O=C(/C=C/c1ccc(O)c(O)c1)O[C@@H]1[C@H](O)C[C@@](O)(C(=O)O)C[C@H]1OC(=O)/C=C/c1ccc(O)c(O)c1 [IAB, isochlorogenic acid B] | 3.2 ± 1.1 | no effect | no obvious effect | markedly reduced
O=C(/C=C/c1ccc(O)c(O)c1)O[C@@H]1C[C@](O)(C(=O)O)C[C@@H](OC(=O)/C=C/c2ccc(O)c(O)c2)[C@H]1O [IAA, isochlorogenic acid A] | 3.7 ± 1.2 | no effect | no obvious effect | markedly reduced
